AI-2 QS modul – modulates the Vibrio harveyi AI-2 quorum sensing system; Vibrio harveyi JMH597 AI-2 luminescence/OD600 ratio, 9 h; hits give low values; strain lacks LuxN and CqsS sensors; 0 = neutral-control median; activity change, % at 7.5 µM; 0.4% of 300,000 active; in the data active = activity change below about -75%, passing the limit was not always enough;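 also: luminescence divided by OD600 gain over 9 h not by final OD600 alone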
T cruzi inh – T. cruzi replication inhibition; AID 1885; 1.4% of 300,000 active; inhibition, % (concentration not given with the values); T. cruzi beta-gal in NIH3T3, luminescence, 90 h;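 active = mean inhibition across valid replicates above about 55%, limit read from the data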;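 also: signal also drops with host cell toxicity which is not excluded here; 0% = plate median of DMSO wells and 100% = zero luminescence signal; higher percent means less beta-gal luminescence so fewer parasites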
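System: NIH/3T3 fibroblasts plus reporter T. cruzi. Medium: DMEM plus 2% FBS. Probe or stimulus: 5000 reporter trypomastigotes per well. Compound: single 50 nL compound addition per well in DMSO. Incubation: co-culture of at least 90 h after 3 h attachment. Detection: GalScreen β-gal luminescence, detergent lysis, 60 min. Evaluation: parasite load inhibition, %.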
HIF act – HIF pathway transcriptional activation; 0.32% of 300,000 active; AID 1910; U2OS HRE-luciferase reporter, luminescence; normalized: DMSO 0%, desferrioxamine 100%; activation, % at 7.5 µM (by protocol);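 active = mean activation of at least 10% of the iron chelator positive control signal, with at least half of replicates also reaching 10%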
ARNT TACC3 PPI – disruptors of human ARNT/TACC3 interaction | Q9Y6A5 | AlphaScreen His-ARNT PAS-B/GST-TACC3 binding, luminescence; TACC3 fragment carries E629A point mutation | inhibition, % at 9.99 µM | 0.66% of 390,000 active | AID 623870;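 active = mean inhibition of replicates at least 50% and at least half of replicates each reaching 50%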;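 also: 0% = complete ARNT plus TACC3 wells and 100% = ARNT alone without TACC3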
* hit, by the source's call; / = no result given; ! = repeats disagree. Shown are actives, neighbours in structure and some others; about 2% of the full set was active somewhere.

SMILES	AI-2 QS modul	T cruzi inh	HIF act	ARNT TACC3 PPI
CCOC(=O)c1c(C)[nH]c(C(=O)OCC(=O)Nc2sc(C(=O)N(C)C)c(C)c2C(=O)OCC)c1C	14	69*	0	-3
C[C@@H]1CN([C@H](C)CO)S(=O)(=O)c2ccc(C3=CCCC3)cc2O[C@H]1CN(C)Cc1cccnc1	/	/	/	7
O=C(C[C@@H]1C[C@H]2c3cc(NC(=O)NC4CCCC4)ccc3O[C@H]2[C@H](CO)O1)NCc1cccc(F)c1	/	/	/	-10
CCC(CC)COC(=O)C(C#N)c1nc2ccccc2nc1N1CCN(CC)CC1 (stereo not given)	-2	55*	-1	34
O=C1C(Nc2ccccc2)=CC(c2ccc(O)cc2)N1c1ccccc1 (stereo not given)	1	2	1	67*
COc1ccc(NC(=O)Nc2ccc3c(c2)C(=O)N([C@H](C)CO)C[C@H](C)[C@@H](CN(C)CC2CCCCC2)OCCCC[C@H](C)O3)cc1	/	/	/	4
CC(C)Cn1cnc2c(c(-c3ccccc3)c(-c3ccccc3)n2Cc2ccco2)c1=N	24	60*	1	8
Cc1cc(-c2ccccc2)cc(=O)[nH]1	/	/	/	-9
CC1CN(c2nc3ccccn3c(=O)c2/C=C(\C#N)C(=O)N2CCOCC2)CC(C)O1 (stereo not given)	17	-24	18*	-20
COc1cc2c(cc1OC)C(C)N(C(=O)c1ccc(Cl)c(S(=O)(=O)N3CCCCC3)c1)CC2 (stereo not given)	28	17	0	10
COc1ccc(S(=O)(=O)Nc2ccc3c(c2)C(=O)N([C@@H](C)CO)C[C@H](C)[C@@H](CN(C)C(=O)Nc2c(C)noc2C)OCCCC[C@H](C)O3)cc1	/	/	/	-1
C[C@H](NC(=O)C[C@H]1C[C@H]2c3cc(NC(=O)CC4CC4)ccc3O[C@H]2[C@H](CO)O1)c1ccccc1	/	/	/	-9
CC(=O)N(/N=C1\Sc2ccccc2C1=O)c1ccccc1C	13	-3	3	59*
COc1ccc(S(=O)(=O)N(C)C[C@@H]2Oc3ccc(NC(=O)C4CCCCC4)cc3C(=O)N([C@H](C)CO)C[C@@H]2C)cc1	/	/	/	-3
CCOC(=O)Cc1nnc(NC(=O)C(CC)Sc2nc(C)cc(=O)[nH]2)s1 (stereo not given)	8	-15	0	45*
COc1ccc(-c2nn(-c3ccccc3)cc2CNC(=O)c2cccc([N+](=O)[O-])c2)cc1	6	66*	0	19
C[C@H](CO)N1C[C@H](C)[C@@H](CN(C)Cc2ccccc2)Oc2ncc(C#Cc3cccnc3)cc2C1=O	/	/	/	1
C=CCc1cccc(/C=N/NC(=O)c2ccccc2OC)c1O	47	62*	7	-3
C[C@@H]1CN([C@@H](C)CO)C(=O)c2cc(NC(=O)NC3CCCCC3)ccc2O[C@H]1CN(C)C(=O)NC1CCCCC1	/	/	/	2
Cc1oc(-c2ccc(F)cc2)nc1CN(Cc1ccccn1)CC1CCCO1 (stereo not given)	-5	1	0	50*
COc1cccc(S(=O)(=O)N2CCCCN3[C@H](C2)[C@@H](c2ccc(-c4cccnc4)cc2)[C@@H]3CO)c1	/	/	/	3
CCC(=O)NC(c1cccs1)c1cc(Cl)c2cccnc2c1O (stereo not given)	30	59*	31*	4
Cc1nn(C(C)C)c(C)c1CN1CCCC(C(=O)c2cccc(OC(C)C)c2)C1 (stereo not given)	20	49	0	0
C=CCc1cc(Cl)ccc1OCCCn1ccnc1	24	57*	-2	10
CCCCCn1c(=S)[nH]c2cc(C(=O)N3CCCC3)ccc2c1=O	20	7	-1	1
SMILES	AI-2 QS modul	T cruzi inh	HIF act	ARNT TACC3 PPI
Cc1ccc(O)c(NC(=O)c2ccc3c(c2)C(=O)N(Cc2ccco2)C3=O)c1	38	-12	32*	-23
O=C(O)c1ccc(N/N=C/C(Br)=C/c2ccccc2)cc1	-94*	-28	5	18
COc1cccc(CNC(=O)CCC2CCCN(Cc3cc4ccccc4o3)C2)c1 (stereo not given)	16	62*	0	-5
C[C@@H]1CN([C@H](C)CO)C(=O)c2cc(C3=CCCC3)cnc2O[C@H]1CN(C)Cc1ccc(C(=O)O)cc1	/	/	/	-1
CCOC(=O)C1=C(C)NC(C)=C(C(=O)OCC)C1c1cn(-c2ccccc2)nc1-c1ccco1	-3	-10	0	62*
O=C(Nc1ccccc1)Nc1ccc(Cl)c([N+](=O)[O-])c1	-102*	35	3	-2
O=C(C[C@@H]1CC[C@@H]2[C@H](COC[C@H](O)CN2C(=O)Nc2cc(Cl)cc(Cl)c2)O1)NCC1CC1	/	/	/	6
Cc1nn(S(=O)(=O)c2ccc(Cl)cc2)c(C)c1Sc1ccc([N+](=O)[O-])cc1	37	62*	-41	-4
C[C@@H]1CCCCO[C@@H](CN(C)S(=O)(=O)c2ccc(F)cc2)[C@H](C)CN([C@H](C)CO)C(=O)c2cc(NC(=O)Nc3cccc4ccccc34)ccc2O1	/	/	/	1
